For 18 compounds, IC50 results are on record in ChEMBL document CHEMBL4346670, “Discovery of Novel Janus Kinase (JAK) and Histone Deacetylase (HDAC) Dual Inhibitors for the Treatment of Hematological Malignancies” (J Med Chem, 2019).

One experiment addresses Histone deacetylase 2 (Homo sapiens, UniProt Q92769). Description: Inhibition of HDAC2 (unknown origin) using Boc-Lys(acetyl)-AMC as substrate preincubated for 5 mins followed by substrate addition and measured after 30 mins by fluorescence assay.
Experiment [1] concerns the target T1, Protein deacetylase HDAC6 (Homo sapiens, UniProt Q9UBN7).
T1 sequence (Q9UBN7 whole entry): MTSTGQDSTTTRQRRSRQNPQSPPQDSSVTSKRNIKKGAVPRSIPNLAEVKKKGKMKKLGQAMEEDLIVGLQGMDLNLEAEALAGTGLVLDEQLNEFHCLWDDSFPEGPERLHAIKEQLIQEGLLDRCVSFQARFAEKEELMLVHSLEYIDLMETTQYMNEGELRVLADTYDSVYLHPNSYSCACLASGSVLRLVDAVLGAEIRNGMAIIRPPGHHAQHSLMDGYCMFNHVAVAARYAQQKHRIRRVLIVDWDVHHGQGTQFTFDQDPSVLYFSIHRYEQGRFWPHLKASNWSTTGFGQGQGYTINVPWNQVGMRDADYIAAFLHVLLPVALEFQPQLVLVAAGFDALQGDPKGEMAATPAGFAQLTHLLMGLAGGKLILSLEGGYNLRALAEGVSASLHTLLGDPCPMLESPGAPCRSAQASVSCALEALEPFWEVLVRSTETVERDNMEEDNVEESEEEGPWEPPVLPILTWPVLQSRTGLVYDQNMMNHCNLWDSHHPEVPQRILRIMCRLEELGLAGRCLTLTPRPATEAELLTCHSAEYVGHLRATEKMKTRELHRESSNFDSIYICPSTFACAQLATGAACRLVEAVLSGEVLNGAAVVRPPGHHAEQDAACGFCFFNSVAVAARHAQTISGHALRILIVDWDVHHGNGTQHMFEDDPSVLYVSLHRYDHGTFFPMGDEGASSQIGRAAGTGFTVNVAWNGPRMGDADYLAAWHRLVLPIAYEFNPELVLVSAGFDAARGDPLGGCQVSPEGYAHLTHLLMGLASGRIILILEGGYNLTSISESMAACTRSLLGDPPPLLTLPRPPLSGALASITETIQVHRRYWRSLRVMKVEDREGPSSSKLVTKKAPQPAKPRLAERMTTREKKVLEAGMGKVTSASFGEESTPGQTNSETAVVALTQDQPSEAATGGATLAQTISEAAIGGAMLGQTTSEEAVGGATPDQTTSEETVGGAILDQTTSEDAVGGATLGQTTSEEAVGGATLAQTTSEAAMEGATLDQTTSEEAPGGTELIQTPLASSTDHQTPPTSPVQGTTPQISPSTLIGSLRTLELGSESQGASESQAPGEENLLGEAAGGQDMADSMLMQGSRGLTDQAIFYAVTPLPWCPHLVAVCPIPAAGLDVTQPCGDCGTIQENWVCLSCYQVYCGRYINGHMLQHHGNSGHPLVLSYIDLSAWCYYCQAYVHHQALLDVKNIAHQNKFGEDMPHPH
Description: Inhibition of HDAC6 (unknown origin) using Boc-Lys(acetyl)-AMC as substrate preincubated for 5 mins followed by substrate addition and measured after 30 mins by fluorescence assay.

The target in experiment [2] is Tyrosine-protein kinase JAK2 (Homo sapiens, UniProt O60674). Kind of experiment: Inhibition of recombinant human JAK2 using Ulight-CAGAGAIETDKEYYTVKD as substrate measured after 60 mins by LANCE assay.
Chain of Tyrosine-protein kinase JAK2 (O60674 whole entry): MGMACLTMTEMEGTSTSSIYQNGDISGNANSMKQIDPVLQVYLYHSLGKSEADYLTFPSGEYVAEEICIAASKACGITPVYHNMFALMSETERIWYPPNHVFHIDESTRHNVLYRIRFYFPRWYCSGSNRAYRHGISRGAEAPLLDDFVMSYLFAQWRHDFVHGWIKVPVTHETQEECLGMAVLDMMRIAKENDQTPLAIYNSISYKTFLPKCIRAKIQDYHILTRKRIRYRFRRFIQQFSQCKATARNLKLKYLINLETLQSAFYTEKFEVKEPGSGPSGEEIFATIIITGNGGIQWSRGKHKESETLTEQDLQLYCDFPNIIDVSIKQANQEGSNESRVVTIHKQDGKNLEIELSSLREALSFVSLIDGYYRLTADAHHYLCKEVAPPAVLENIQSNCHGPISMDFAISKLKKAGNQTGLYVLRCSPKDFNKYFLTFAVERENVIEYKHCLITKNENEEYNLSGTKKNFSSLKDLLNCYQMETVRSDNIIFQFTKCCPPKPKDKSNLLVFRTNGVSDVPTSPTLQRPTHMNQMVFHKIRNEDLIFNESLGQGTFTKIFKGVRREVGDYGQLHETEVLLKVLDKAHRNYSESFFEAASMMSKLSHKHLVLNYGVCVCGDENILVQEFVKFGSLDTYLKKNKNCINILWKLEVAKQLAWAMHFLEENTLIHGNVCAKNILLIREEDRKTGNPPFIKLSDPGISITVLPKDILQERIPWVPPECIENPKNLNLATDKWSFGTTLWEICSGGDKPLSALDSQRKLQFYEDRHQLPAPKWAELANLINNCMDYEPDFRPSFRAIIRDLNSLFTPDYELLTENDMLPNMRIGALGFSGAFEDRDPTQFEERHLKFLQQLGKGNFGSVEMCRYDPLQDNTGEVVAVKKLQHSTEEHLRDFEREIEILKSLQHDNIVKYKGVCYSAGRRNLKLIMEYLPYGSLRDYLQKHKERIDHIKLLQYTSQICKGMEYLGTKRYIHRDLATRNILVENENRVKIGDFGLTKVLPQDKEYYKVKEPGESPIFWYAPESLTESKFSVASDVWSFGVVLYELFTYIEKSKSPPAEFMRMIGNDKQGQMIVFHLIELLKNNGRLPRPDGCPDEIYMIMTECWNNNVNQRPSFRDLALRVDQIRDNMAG
A further experiment relates to HEL. Kind of experiment: Antiproliferative activity against HEL cells harboring JAK2 V617F mutant assessed as reduction in cell viability after 48 hrs by MTT assay. It counts as functional, cell-based. The following applies: Homo sapiens. A general note: Tetrazolium dyes change colour on reduction, which living cells bring about.
A further experiment has as its target T2, Histone deacetylase 8 (Homo sapiens, UniProt Q9BY41).
T2 sequence (Q9BY41 whole entry): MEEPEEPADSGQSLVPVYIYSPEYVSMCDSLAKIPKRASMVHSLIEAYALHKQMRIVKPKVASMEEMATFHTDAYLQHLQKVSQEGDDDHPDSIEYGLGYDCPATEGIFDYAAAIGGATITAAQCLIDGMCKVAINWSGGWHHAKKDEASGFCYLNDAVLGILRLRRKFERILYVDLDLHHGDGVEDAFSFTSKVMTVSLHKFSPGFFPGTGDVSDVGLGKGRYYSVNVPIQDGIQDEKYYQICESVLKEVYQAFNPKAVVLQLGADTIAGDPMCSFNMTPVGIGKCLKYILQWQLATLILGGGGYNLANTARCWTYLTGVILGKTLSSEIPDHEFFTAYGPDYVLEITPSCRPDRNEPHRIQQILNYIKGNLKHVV
Kind of experiment: Inhibition of HDAC8 (unknown origin) using Boc-Lys(trifluoroacetyl)-AMC as substrate preincubated for 5 mins followed by substrate addition and measured after 30 mins by fluorescence assay.

The next experiment deals with K562. Kind of experiment: Antiproliferative activity against human K562 cells assessed as reduction in cell viability after 48 hrs by MTT assay. The experiment is classed as functional, cell-based. The following applies: K562, 48 h.
The next experiment concerns Jurkat. Kind of experiment: Antiproliferative activity against human Jurkat cells assessed as reduction in cell viability after 48 hrs by MTT assay. The experiment is classed as functional, cell-based.
The next experiment deals with Histone deacetylase. Kind of experiment: Inhibition of HDAC in human HeLa nuclear extract using Boc-Lys(acetyl)-AMC as substrate preincubated for 5 mins followed by substrate addition and measured after 30 mins by fluorescence assay. It counts as cell-based.
The test system of a further experiment is MOLT-4. Kind of experiment: Antiproliferative activity against human MOLT4 cells assessed as reduction in cell viability after 48 hrs by MTT assay. The following applies: MOLT-4, 48 h. It counts as functional, cell-based. In a few lines: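 Cells kept in RPMI1640 with 10% FBS at 37 °C, 5% CO2. Seeded and grown for 12 h, then exposed to a range of compound concentrations for 48 h. 0.5% MTT added for 4 h, formazan dissolved in DMSO, absorbance read at 570 nm.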

Experiment [3] concerns the target T3, Tyrosine-protein kinase JAK3 (Homo sapiens, UniProt P52333).
T3 sequence (P52333 whole entry): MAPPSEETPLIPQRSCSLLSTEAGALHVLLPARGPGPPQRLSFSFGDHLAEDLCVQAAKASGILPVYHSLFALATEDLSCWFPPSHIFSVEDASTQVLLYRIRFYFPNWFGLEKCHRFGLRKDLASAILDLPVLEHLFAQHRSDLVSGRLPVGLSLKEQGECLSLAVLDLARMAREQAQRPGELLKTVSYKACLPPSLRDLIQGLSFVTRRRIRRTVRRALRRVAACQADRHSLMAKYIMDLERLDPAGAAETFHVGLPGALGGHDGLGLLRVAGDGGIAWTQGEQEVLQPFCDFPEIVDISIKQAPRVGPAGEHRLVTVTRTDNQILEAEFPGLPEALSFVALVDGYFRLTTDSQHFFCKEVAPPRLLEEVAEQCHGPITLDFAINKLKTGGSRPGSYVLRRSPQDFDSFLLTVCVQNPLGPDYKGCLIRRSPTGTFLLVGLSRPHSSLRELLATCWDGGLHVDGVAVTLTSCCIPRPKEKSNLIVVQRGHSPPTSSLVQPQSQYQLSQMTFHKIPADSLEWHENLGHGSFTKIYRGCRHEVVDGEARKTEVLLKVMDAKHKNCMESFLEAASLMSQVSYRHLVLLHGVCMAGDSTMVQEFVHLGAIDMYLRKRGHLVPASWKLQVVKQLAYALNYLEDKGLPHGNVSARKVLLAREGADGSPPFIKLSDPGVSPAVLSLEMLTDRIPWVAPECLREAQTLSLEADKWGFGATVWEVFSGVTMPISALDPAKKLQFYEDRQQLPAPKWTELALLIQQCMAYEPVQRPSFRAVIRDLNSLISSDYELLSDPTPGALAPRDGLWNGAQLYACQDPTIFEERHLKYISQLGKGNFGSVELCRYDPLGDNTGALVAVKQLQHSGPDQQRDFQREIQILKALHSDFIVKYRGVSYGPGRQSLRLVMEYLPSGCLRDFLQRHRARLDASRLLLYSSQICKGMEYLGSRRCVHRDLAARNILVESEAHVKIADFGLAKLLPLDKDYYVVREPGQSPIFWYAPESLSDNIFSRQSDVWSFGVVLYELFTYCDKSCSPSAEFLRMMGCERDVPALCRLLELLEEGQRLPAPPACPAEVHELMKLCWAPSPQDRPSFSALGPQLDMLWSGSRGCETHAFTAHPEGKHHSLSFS
Description: Inhibition of recombinant human JAK3 using Ulight-CAGAGAIETDKEYYTVKD as substrate measured after 60 mins by LANCE assay. For orientation: TR-FRET usually uses a lanthanide donor and a delayed reading to cut background.

In experiment [4] the target is Tyrosine-protein kinase JAK1 (Homo sapiens, UniProt P23458). Kind of experiment: Inhibition of recombinant human JAK1 using Ulight-CAGAGAIETDKEYYTVKD as substrate measured after 60 mins by LANCE assay. In a few lines:
(§1)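 Human recombinant JAK enzyme assays run by a contract lab. IC50 was taken from a non-linear curve fit, with all parameters allowed to float. Assays were run in replicate (n>2) and reported as mean ± SD.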

Experiment [5] addresses Non-receptor tyrosine-protein kinase TYK2 (Homo sapiens, UniProt P29597). Kind of experiment: Inhibition of recombinant human TYK2 using Ulight-CAGAGAIETDKEYYTVKD as substrate measured after 60 mins by LANCE assay. In a few lines: as §1

Bounds are passed on as bounds.

Chain of Histone deacetylase 2 (Q92769 whole entry): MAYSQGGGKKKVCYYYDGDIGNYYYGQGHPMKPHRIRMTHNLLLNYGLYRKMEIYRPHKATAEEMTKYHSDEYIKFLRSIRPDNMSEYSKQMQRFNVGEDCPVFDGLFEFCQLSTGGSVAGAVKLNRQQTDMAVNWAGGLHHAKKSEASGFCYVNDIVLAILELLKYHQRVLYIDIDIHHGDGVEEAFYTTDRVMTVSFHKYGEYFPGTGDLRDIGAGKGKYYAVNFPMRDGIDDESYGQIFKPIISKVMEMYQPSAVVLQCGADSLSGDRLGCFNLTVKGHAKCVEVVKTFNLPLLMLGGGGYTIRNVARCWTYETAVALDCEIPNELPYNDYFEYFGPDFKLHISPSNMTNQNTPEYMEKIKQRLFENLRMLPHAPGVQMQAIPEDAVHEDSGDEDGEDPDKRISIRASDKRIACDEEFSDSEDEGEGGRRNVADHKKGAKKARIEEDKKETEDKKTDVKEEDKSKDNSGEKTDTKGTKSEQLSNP
Chain of Non-receptor tyrosine-protein kinase TYK2 (P29597 whole entry): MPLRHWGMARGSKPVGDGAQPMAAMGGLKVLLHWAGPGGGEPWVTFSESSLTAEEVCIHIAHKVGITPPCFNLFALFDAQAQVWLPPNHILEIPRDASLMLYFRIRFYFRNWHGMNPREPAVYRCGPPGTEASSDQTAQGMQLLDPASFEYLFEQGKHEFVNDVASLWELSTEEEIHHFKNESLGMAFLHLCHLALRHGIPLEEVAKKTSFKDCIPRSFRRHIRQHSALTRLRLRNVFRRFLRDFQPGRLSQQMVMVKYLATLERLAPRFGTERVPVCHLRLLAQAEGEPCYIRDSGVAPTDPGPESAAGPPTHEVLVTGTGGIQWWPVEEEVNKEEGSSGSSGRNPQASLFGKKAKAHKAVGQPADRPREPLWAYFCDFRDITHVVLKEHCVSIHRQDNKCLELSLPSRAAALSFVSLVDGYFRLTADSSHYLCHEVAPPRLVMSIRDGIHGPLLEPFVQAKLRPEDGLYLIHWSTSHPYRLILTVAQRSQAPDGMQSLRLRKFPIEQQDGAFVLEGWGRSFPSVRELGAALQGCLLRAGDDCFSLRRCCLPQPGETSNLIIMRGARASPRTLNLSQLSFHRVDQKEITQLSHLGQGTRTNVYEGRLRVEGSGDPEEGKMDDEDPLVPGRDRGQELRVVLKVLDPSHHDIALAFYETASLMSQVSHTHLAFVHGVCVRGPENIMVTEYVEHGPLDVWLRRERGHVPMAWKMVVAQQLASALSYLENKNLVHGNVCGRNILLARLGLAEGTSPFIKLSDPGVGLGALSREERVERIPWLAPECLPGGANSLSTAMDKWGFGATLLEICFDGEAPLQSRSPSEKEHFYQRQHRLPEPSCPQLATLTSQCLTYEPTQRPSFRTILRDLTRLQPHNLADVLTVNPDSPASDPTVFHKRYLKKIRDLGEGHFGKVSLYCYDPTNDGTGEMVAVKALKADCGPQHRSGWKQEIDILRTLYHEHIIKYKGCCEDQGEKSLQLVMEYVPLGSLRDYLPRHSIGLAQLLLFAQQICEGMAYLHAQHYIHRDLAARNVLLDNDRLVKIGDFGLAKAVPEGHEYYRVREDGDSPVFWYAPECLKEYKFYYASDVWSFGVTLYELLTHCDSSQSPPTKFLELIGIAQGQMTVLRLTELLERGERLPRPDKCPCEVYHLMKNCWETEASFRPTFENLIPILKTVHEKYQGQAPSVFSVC
Chain of Tyrosine-protein kinase JAK1 (P23458 whole entry): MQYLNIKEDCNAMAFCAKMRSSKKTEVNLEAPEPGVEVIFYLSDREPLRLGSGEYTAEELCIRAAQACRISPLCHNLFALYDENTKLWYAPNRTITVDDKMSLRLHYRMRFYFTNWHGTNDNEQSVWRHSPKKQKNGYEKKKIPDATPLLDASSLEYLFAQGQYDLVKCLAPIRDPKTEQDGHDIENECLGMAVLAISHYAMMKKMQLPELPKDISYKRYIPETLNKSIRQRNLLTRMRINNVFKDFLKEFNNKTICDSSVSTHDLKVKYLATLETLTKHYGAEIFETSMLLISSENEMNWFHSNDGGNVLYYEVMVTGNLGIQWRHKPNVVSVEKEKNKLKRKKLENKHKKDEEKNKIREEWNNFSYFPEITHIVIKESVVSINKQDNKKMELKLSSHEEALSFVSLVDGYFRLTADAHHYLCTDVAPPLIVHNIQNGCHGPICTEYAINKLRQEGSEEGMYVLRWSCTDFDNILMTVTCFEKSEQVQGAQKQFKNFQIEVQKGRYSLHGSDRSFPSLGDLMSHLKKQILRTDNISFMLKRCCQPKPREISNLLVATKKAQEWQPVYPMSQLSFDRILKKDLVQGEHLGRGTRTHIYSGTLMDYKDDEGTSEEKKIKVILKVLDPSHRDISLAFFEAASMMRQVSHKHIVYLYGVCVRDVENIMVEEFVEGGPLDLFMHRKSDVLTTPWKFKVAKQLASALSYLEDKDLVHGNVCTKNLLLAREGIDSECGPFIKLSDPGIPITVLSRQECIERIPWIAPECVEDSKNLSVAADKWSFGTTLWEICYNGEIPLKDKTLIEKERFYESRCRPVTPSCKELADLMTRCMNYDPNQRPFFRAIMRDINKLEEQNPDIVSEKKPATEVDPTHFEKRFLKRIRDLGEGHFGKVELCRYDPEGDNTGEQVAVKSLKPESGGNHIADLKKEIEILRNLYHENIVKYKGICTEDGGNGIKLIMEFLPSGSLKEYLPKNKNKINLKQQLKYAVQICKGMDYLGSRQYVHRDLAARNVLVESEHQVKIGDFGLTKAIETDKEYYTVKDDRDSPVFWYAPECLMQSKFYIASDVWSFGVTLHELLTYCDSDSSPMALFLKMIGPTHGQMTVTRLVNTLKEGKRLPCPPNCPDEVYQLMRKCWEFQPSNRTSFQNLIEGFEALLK

Broadly, the IC50 is the concentration at which inhibition is half-maximal. As to `O=C(/C=C/c1ccc(Cn2cc(Nc3ncc(Cl)c(Nc4ccc(F)cc4)n3)cn2)cc1)NO`, the IC50 on Histone deacetylase 2 amounted to 1000 nM; in [1] it was 63 nM; in [2], 43 nM; in the experiment with HEL it was 600 nM; at Histone deacetylase 8 it was 14100 nM; in the experiment with K562, 1030 nM. The IC50 in the experiment on Jurkat is 150 nM; against Histone deacetylase it was 144 nM; in the experiment with MOLT-4, 330 nM.
As to `O=C(CCCCCCCn1cc(Nc2ncc(Cl)c(Nc3ccc(F)cc3)n2)cn1)NO`, the concentration for half-maximal inhibition (IC50) against Histone deacetylase 2 was 430 nM; in [1], 300 nM; in [2], 61 nM; against Histone deacetylase 8, 1700 nM; at Histone deacetylase it was 38 nM.
Consider `O=C(CCn1cc(Nc2ncc(Cl)c(Nc3ccc(F)cc3)n2)cn1)NO`, for which the concentration for half-maximal inhibition (IC50) in [2] is 22 nM; on Histone deacetylase, greater than 10000 nM.
Turning to `CNc1nc(Nc2cnn(CCCCCC(=O)NO)c2)ncc1Cl`, the IC50 in experiment [2] was found to be 36 nM; at Histone deacetylase, 104 nM.
With `O=C(CCCCCn1cc(Nc2ncc(Cl)c(Nc3ccccc3Cl)n2)cn1)NO`, the IC50 was found to be 18 nM in experiment [2]; 430 nM in the experiment with HEL; 1810 nM with K562; 310 nM in the experiment with Jurkat; 18 nM at Histone deacetylase; 630 nM with MOLT-4.
As for `CNc1nc(Nc2cnn(CCCCCCC(=O)NO)c2)ncc1C(F)(F)F`, the 50% inhibitory concentration (IC50) in experiment [2] amounted to 85 nM; on Histone deacetylase it was 37 nM.
As to `O=C(CCCCCCn1cc(Nc2ncc(Cl)c(N3CCCCC3)n2)cn1)NO`, the IC50 in [3] is 3.7 nM; in experiment [2] it was 50 nM; in experiment [4], 30 nM; in experiment [5], 60 nM; against Histone deacetylase, 40 nM.
As to `O=C(CCCCCCn1cc(Nc2ncc(C(F)(F)F)c(Nc3ccc(F)cc3)n2)cn1)NO`, the half-inhibitory concentration (IC50) in [2] was greater than 100 nM; in the experiment on HEL, 420 nM; with K562, 480 nM; against Histone deacetylase, 41 nM; with MOLT-4, 240 nM.
Take `O=C(CCCCCCn1cc(Nc2nccc(Nc3ccc(F)cc3)n2)cn1)NO`: the figures for the half-inhibitory concentration (IC50) (in experiment [2]; on Histone deacetylase) were greater than 100 nM and 18 nM, respectively.
As for `O=C(NO)c1ccc(Cn2cc(Nc3ncc(Cl)c(Nc4ccc(F)cc4)n3)cn2)cc1`, the IC50 was 730 nM against Histone deacetylase 2; 13 nM in experiment [1]; 21 nM in experiment [2]; 120 nM against Histone deacetylase 8; 62 nM on Histone deacetylase.
With `CCCNc1nc(Nc2cnn(CCCCCCC(=O)NO)c2)ncc1Cl`, the half-inhibitory concentration (IC50) in experiment [2] came out at 30 nM; against Histone deacetylase, 26 nM.
For `O=C(CCCn1cc(Nc2ncc(Cl)c(Nc3ccc(F)cc3)n2)cn1)NO` the same measures were 10 nM and greater than 10000 nM.
With `O=C(CCCCCn1cc(Nc2ncc(Cl)c(Nc3cccc(Cl)c3)n2)cn1)NO`, the IC50 amounted to 7 nM in [2]; 80 nM in the experiment with HEL; 580 nM in the experiment with K562; 50 nM with Jurkat; 4 nM on Histone deacetylase; 80 nM in the experiment with MOLT-4.
Take `O=C(CCCCCCn1cc(Nc2ncc(Cl)c(N3CCOCC3)n2)cn1)NO`: the IC50 in experiment [2] is 20 nM; in the experiment with HEL, 470 nM; with K562, 910 nM; in the experiment with Jurkat, 170 nM; against Histone deacetylase it was 37 nM; in the experiment on MOLT-4, 320 nM.
Regarding `O=C(CCCCCCn1cc(Nc2ncc(Cl)c(Nc3ccccc3Cl)n2)cn1)NO`, the IC50 in [2] was found to be 46 nM; in the experiment with HEL it was 340 nM; in the experiment with K562 it was 860 nM; in the experiment with Jurkat, 250 nM; against Histone deacetylase it was 10 nM; in the experiment on MOLT-4, 510 nM.
Regarding `O=C(CCCCCn1cc(Nc2ncc(Cl)c(Nc3ccc(F)cc3)n2)cn1)NO`, the IC50 in experiment [2] amounted to 5 nM; in the experiment on HEL, 150 nM; in the experiment on K562 it was 420 nM; in the experiment with Jurkat it was 60 nM; on Histone deacetylase it was 26 nM; in the experiment on MOLT-4, 120 nM.
For `O=C(CCCCn1cc(Nc2ncc(Cl)c(Nc3ccc(F)cc3)n2)cn1)NO`, the IC50 was determined as 1400 nM against Histone deacetylase 2; 310 nM in [1]; 46 nM in experiment [2]; 5100 nM against Histone deacetylase 8; 569 nM on Histone deacetylase.
In the case of `O=C(CCCCCCn1cc(Nc2ncc(Cl)c(Nc3ccccc3)n2)cn1)NO`, the IC50 in experiment [2] stood at 12 nM; with HEL, 180 nM; with K562, 420 nM; with Jurkat, 90 nM; at Histone deacetylase, 19 nM; in the experiment on MOLT-4 it was 160 nM.
